Reference: ChEMBL document CHEMBL3124924, “Bifunctional ethyl 2-amino-4-methylthiazole-5-carboxylate derivatives: synthesis and in vitro biological evaluation as antimicrobial and anticancer agents” (2014)
≈ marks a conversion by molar mass, not a printed value. Calls of active or inactive are those of the source. The rule behind the calls is not given here.

Tests used:
Aspergillus niger = test: Antifungal activity against Aspergillus niger assessed as growth inhibition at 1 mg/mL after 24 hrs by agar-cup diffusion method; assay type: functional, organism-based
Method in brief: (§1)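 Agar-cup diffusion: 1 mL of 6 h broth culture seeded per 100 mL molten sterile agar at 45 °C and poured into plates. 8 mm cups cut, each filled with 0.1 mL of 1 mg/mL test solution. Incubated 37 °C for 24 h, 48 h for C. albicans. DMSO control per organism. Inhibition zone diameter in mm, mean of three measurements.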

Staphylococcus aureus [1] = test: Bactericidal activity against Staphylococcus aureus ATCC 6538 after 18 hrs; assay type: functional; conditions: ATCC 6538, 18 h
Method in brief: (§2)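 Continuation of the broth-dilution MIC test. A loopful from each tube without visible growth spread on a quarter of a Mueller-Hinton agar plate and incubated 18 h. Lowest concentration giving no growth on subculture taken as the MBC.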

Pseudomonas aeruginosa [2] = test: Antibacterial activity against Pseudomonas aeruginosa ATCC 27853 assessed as growth inhibition at 1 mg/mL after 24 hrs by agar-cup diffusion method; assay type: functional; conditions: ATCC 27853, 24 h, read-out: DIZ; method in brief: as §1
Bacillus spizizenii [3] = test: Antibacterial activity against Bacillus subtilis ATCC 6633 assessed as growth inhibition after 48 hrs by two-fold serial dilution assay; assay type: functional
Method in brief: (§3)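 Twofold serial broth dilution run on compounds giving inhibition zones of 13 mm or more. Organisms pre-grown in suitable broth at 37 °C, 24 h for bacteria and 48 h for fungi. Dilution series 200, 100, 50, 25, 12.5, 6.25. Each 5 mL tube inoculated with 0.1 mL and incubated 37 °C for 48 h. Tubes scored for presence or absence of growth.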

Escherichia coli [4] = test: Antibacterial activity against Escherichia coli ATCC 25922 assessed as growth inhibition at 1 mg/mL after 24 hrs by agar-cup diffusion method; assay type: functional; conditions: ATCC 25922, 24 h, read-out: DIZ; method in brief: as §1
Bacillus spizizenii [5] = test: Bactericidal activity against Bacillus subtilis ATCC 6633 after 18 hrs; assay type: functional; conditions: ATCC 6633, 18 h; method in brief: as §2
Escherichia coli [6] = test: Bactericidal activity against Escherichia coli ATCC 25922 after 18 hrs; assay type: functional; conditions: ATCC 25922, 18 h; method in brief: as §2
Staphylococcus aureus [7] = test: Antibacterial activity against Staphylococcus aureus ATCC 6538 assessed as growth inhibition after 48 hrs by two-fold serial dilution assay; assay type: functional; method in brief: as §3
Escherichia coli [8] = test: Antibacterial activity against Escherichia coli ATCC 25922 assessed as growth inhibition after 48 hrs by two-fold serial dilution assay; assay type: functional; method in brief: as §3
Staphylococcus aureus [9] = test: Antibacterial activity against Staphylococcus aureus ATCC 6538 assessed as growth inhibition at 1 mg/mL after 24 hrs by agar-cup diffusion method; assay type: functional; conditions: ATCC 6538, 24 h, read-out: DIZ; method in brief: as §1
Bacillus spizizenii [10] = test: Antibacterial activity against Bacillus subtilis ATCC 6633 assessed as growth inhibition at 1 mg/mL after 24 hrs by agar-cup diffusion method; assay type: functional; conditions: ATCC 6633, 24 h, read-out: DIZ; method in brief: as §1
Candida albicans [11] = test: Antifungal activity against Candida albicans ATCC 10231 assessed as growth inhibition at 1 mg/mL after 48 hrs by agar-cup diffusion method; assay type: functional; conditions: ATCC 10231, 48 h, read-out: DIZ; method in brief: as §1
Candida albicans [12] = test: Antifungal activity against Candida albicans ATCC 10231 assessed as growth inhibition after 48 hrs by two-fold serial dilution assay; assay type: functional; conditions: ATCC 10231, 48 h; method in brief: as §3
Pseudomonas aeruginosa [13] = test: Antibacterial activity against Pseudomonas aeruginosa ATCC 27853 assessed as growth inhibition after 48 hrs by two-fold serial dilution assay; assay type: functional; method in brief: as §3
Pseudomonas aeruginosa [14] = test: Bactericidal activity against Pseudomonas aeruginosa ATCC 27853 after 18 hrs; assay type: functional; conditions: ATCC 27853, 18 h; method in brief: as §2

Row | Molecule | growth inhibition (GI) (Aspergillus niger) | MBC (Staphylococcus aureus [1]) | zone of inhibition at 1000 µg/mL (Pseudomonas aeruginosa [2]) | MIC (Bacillus spizizenii [3]; ATCC 6633, 48 h) | zone of inhibition at 1000 µg/mL (Escherichia coli [4]) | MBC (Bacillus spizizenii [5]) | MBC (Escherichia coli [6]) | MIC (Staphylococcus aureus [7]; ATCC 6538, 48 h) | MIC (Escherichia coli [8]; ATCC 25922, 48 h) | zone of inhibition at 1000 µg/mL (Staphylococcus aureus [9]) | zone of inhibition at 1000 µg/mL (Bacillus spizizenii [10]) | zone of inhibition at 1000 µg/mL (Candida albicans [11]) | MIC (Candida albicans [12]) | MIC (Pseudomonas aeruginosa [13]) | MIC (Bacillus spizizenii [3]) | MIC (Staphylococcus aureus [7]) | MIC (Escherichia coli [8]) | MIC (Pseudomonas aeruginosa [13]; ATCC 27853, 48 h) | MBC (Pseudomonas aeruginosa [14])
1 | CCOC(=O)c1sc(NC(=S)NC2CCCCC2)nc1C | inactive | 100 µg/mL (≈ 305 µM) | > 13 mm | 100 µg/mL (≈ 305 µM) | > 13 mm | 200 µg/mL (≈ 611 µM) | 100 µg/mL (≈ 305 µM) | 50 µg/mL (≈ 153 µM) | 50 µg/mL (≈ 153 µM) | > 13 mm | > 13 mm | > 13 mm |  |  |  |  |  |  | 
2 | CCOC(=O)c1sc(/N=C/c2ccco2)nc1C | inactive | 100 µg/mL (≈ 378 µM) | > 13 mm | 100 µg/mL (≈ 378 µM) | > 13 mm | 200 µg/mL (≈ 757 µM) | 50 µg/mL (≈ 189 µM) | 50 µg/mL (≈ 189 µM) | 25 µg/mL (≈ 94.6 µM) | > 13 mm | > 13 mm | > 13 mm |  |  |  |  |  |  | 
3 | C[C@@H]1[C@H](O)[C@@H](C)/C=C/C=C/C=C/C=C/C=C/C=C/C=C/[C@H](O[C@@H]2O[C@H](C)[C@@H](O)[C@H](N)[C@@H]2O)C[C@@H]2O[C@](O)(C[C@@H](O)C[C@@H](O)[C@H](O)CC[C@@H](O)C[C@@H](O)CC(=O)O[C@H]1C)C[C@H](O)[C@H]2C(=O)O [AMPHOTERICIN B] |  |  |  |  |  |  |  |  |  |  |  |  | 1.56 µg/mL (≈ 1.69 µM) |  |  |  |  |  | 
4 | Cc1nc(NC(=S)Nc2ccccc2)sc1C(=O)NN | inactive | 100 µg/mL (≈ 325 µM) | > 13 mm | 100 µg/mL (≈ 325 µM) | > 13 mm | 200 µg/mL (≈ 651 µM) | 100 µg/mL (≈ 325 µM) | 50 µg/mL (≈ 163 µM) | 100 µg/mL (≈ 325 µM) | > 13 mm | > 13 mm | > 13 mm |  |  |  |  |  |  | 
5 | Clc1ccccc1C(c1ccccc1)(c1ccccc1)n1ccnc1 [CLOTRIMAZOLE] |  |  |  |  |  |  |  |  |  |  |  |  | 6.25 µg/mL (≈ 18.1 µM) |  |  |  |  |  | 
6 | GENTAMICIN |  |  |  |  |  |  |  |  |  |  |  |  |  | 12.5 µg/mL | 12.5 µg/mL | 3.12 µg/mL | 3.12 µg/mL |  | 
7 | Cc1nc(NC(=S)NC2CCCCC2)sc1C(=O)NN | inactive | 100 µg/mL (≈ 319 µM) | > 13 mm | 100 µg/mL (≈ 319 µM) | > 13 mm | 100 µg/mL (≈ 319 µM) | 100 µg/mL (≈ 319 µM) | 100 µg/mL (≈ 319 µM) | 50 µg/mL (≈ 160 µM) | > 13 mm | > 13 mm | > 13 mm |  |  |  |  |  | 100 µg/mL (≈ 319 µM) | 200 µg/mL (≈ 638 µM)
8 | CCOC(=O)c1sc(/N=C/c2cccs2)nc1C | inactive | 200 µg/mL (≈ 713 µM) | > 13 mm | 100 µg/mL (≈ 357 µM) | > 13 mm | 200 µg/mL (≈ 713 µM) | 100 µg/mL (≈ 357 µM) | 100 µg/mL (≈ 357 µM) | 50 µg/mL (≈ 178 µM) | > 13 mm | > 13 mm | > 13 mm |  |  |  |  |  |  | 
9 | CCOC(=O)c1sc(NC=O)nc1C | inactive | 200 µg/mL (≈ 934 µM) | > 13 mm | 100 µg/mL (≈ 467 µM) | > 13 mm | 200 µg/mL (≈ 934 µM) |  | 100 µg/mL (≈ 467 µM) |  | > 13 mm | > 13 mm | > 13 mm |  |  |  |  |  |  | 
10 | CCOC(=O)c1sc(NC(=S)Nc2ccc(C)cc2)nc1C | inactive | 50 µg/mL (≈ 149 µM) | > 13 mm | 100 µg/mL (≈ 298 µM) | > 13 mm | 100 µg/mL (≈ 298 µM) | 100 µg/mL (≈ 298 µM) | 50 µg/mL (≈ 149 µM) | 50 µg/mL (≈ 149 µM) | > 13 mm | > 13 mm | > 13 mm |  |  |  |  |  | 100 µg/mL (≈ 298 µM) | 200 µg/mL (≈ 596 µM)
11 | CC1(C)S[C@@H]2[C@H](NC(=O)[C@H](N)c3ccccc3)C(=O)N2[C@H]1C(=O)O.O.O.O [AMPICILLIN TRIHYDRATE] |  |  |  | 12.5 µg/mL |  |  |  | 6.25 µg/mL | 6.25 µg/mL |  |  |  |  |  |  |  |  | 12.5 µg/mL | 
